HCT116 PTEN-null = growth suppression of PTEN-null HCT116, primary screen, cell-based, CellTiter-Glo; HCT116 PTEN-null viability, 60 h; hits give low values; viability, % at 10 µM; 1.2% of 140,000 active; AID 827, 2007;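 active means viability at or below a set limit, 4 SD under the median of all tested compounds, cut at about 3.7% in these data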;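 further: PTEN knockout HCT116 line with beta catenin targeted HCT116 as companion control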
HUVEC inhibit = inhibitors of HUVEC proliferation, primary screen, cell-based, 384-well. CellTiter-Glo luminescence, 72 h; hits give low values. viability, % at 10 µM (by protocol). 1.1% of 86,000 active. AID 648, 2007;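 active means viability at or below 30%; inactive means viability above 30%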
bCat KO growth = primary screen for growth suppressors in beta-catenin knockout HCT116 cells (colon tumor, human); HCT116 beta-catenin knockout viability, CellTiter-Glo, 60 h; hits give low values; viability, % at 10 µM; 1.5% of 140,000 active; AID 818, 2007;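 active means viability at or under a set limit, the compound median less 4 SD, cut at about 6% in these data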
H69AR growth 86K = proliferation blockers of H69AR lung cancer cells, primary screen, cell-based, human, 86K library. H69AR lung tumor viability, ATP luminescence, 72 h; hits give low values. viability, % at 10 µM. 6% of 85,000 active;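 active means viability at or below 40%; inactive means viability above 40%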;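 further: multidrug resistant small cell line overexpressing MRP-1 efflux transporter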
Lung fibro prol = antiproliferative effect on LL 47 fibroblasts – human, LL 47 cells, CellTiter-Glo luminescence, primary screen; LL 47 human lung fibroblast viability, ATP luminescence; hits give low values; viability, % at 10 µM; 1.1% of 85,000 active; AID 719, 2007;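 active means viability at or below 50% in the single dose screen; inactive means viability above 50%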;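 further: compound exposure lasted 72 h before the ATP readout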
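Assay system: human lung fibroblast line LL 47, low passage. Input: 1,150 fibroblasts seeded per well. Times: overnight cell rest, 72 h compound treatment at 37 °C. Evaluation: % viability of median cell-only signal. Technique: luminescent ATP detection, CellTiter-Glo. Control set: cell-only wells, no compound.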
Cav3 T inh = Cav3.2 calcium influx blockers – cell-based, Fluo-4 calcium fluorescence, FDSS, MLSMR library, primary screen; B-score at 10 µM; Voltage-dependent T-type calcium channel subunit alpha-1H (Homo sapiens), O95180; Cav3.2-expressing cells; hits give low values; AID 449739, 2010; 4% of 100,000 active;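 active means single-dose well whose peak fluorescence ratio is a statistical outlier from its plate by either plate-standardised score or position-corrected B-score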
Numbers stand for hits; . = inactive; / = no result shown. In the library only some 7.1% were active in any assay of this set; here they are far more common.

SMILES | HCT116 PTEN-null | HUVEC inhibit | bCat KO growth | H69AR growth 86K | Lung fibro prol | Cav3 T inh
Cc1ccccc1C(O)(Cc1ccccc1)C1CN2CCC1CC2 (stereo not drawn) | 0.3 | . | 1.1 | . | . | .
CC(C)N1C(=O)NC(=O)C2(Cc3cc([N+](=O)[O-])ccc3N(C)C2c2ccccc2)C1=O (stereo not drawn) | . | / | . | / | / | /
Nc1c2c(nc3sc4c(c13)CCCCC4)CCCC2 | . | / | 3.4 | / | / | /
CC(=O)N1N=C2C3CCN(CC3)C2C1c1ccccc1 (stereo not drawn) | . | / | . | / | / | -3.9
COP(=O)(OC)C1(O)C(=O)Nc2ccc(Br)cc21 (stereo not drawn) | . | / | . | / | / | /
Cc1c(NC(=O)C(C)OC(=O)Cc2ccccc2)c(=O)n(-c2ccccc2)n1C (stereo not drawn) | . | / | . | / | / | .
CCOC(=O)C1CCN(C=C2C(=O)N(C)C(=S)N(C)C2=O)CC1 | . | / | . | / | / | /
C[C@H]1O[C@@H](O[C@H]2[C@@H](O)C[C@H](O[C@H]3[C@@H](O)C[C@H](O[C@H]4CC[C@@]5(C)[C@H](CC[C@@H]6[C@@H]5CC[C@]5(C)[C@@H](C7=CC(=O)OC7)CC[C@]65O)C4)O[C@@H]3C)O[C@@H]2C)C[C@H](O)[C@@H]1O | . | / | 4.9 | / | / | .
C[C@@H]1O[C@@H](O[C@H]2C[C@@H](O)[C@]3(CO)[C@H]4[C@H](O)C[C@]5(C)[C@@H](C6=CC(=O)OC6)CC[C@]5(O)[C@@H]4CC[C@]3(O)C2)[C@H](O)[C@H](O)[C@H]1O | . | / | 5.7 | / | / | .
CCCCn1c(N)c(C(=O)NCCN2CCOCC2)c2nc3ccccc3nc21 | . | . | . | . | . | .
CCOC(=O)c1c(C)n(Cc2ccccc2)c2ccc(OCC(O)CN3C(=O)CNC3=O)cc12 (stereo not drawn) | . | . | . | 27 | . | .
CCCCn1c(=O)c(C(=O)Nc2ccsc2C(=O)OC)c(O)c2ccccc21 | 3.1 | / | 3.2 | / | / | /
COC(=O)C1=C(c2ccc(S(C)(=O)=O)cc2)C[C@@H]2CC[C@H]1N2C(=O)NC1CCCCC1 | / | / | / | / | / | .
CC(=O)OC1(c2ccccc2)CC(C(C)(C)C)CN(C(C)(C)C)C1 (stereo not drawn) | . | / | . | / | / | /
CCC(=O)N1N=C2C3CCN(CC3)C2C1c1ccccc1 (stereo not drawn) | . | / | . | / | / | .
CC(C)CCNC(=O)c1c(N)n(CC2CCCO2)c2nc3ccccc3nc12 (stereo not drawn) | . | / | . | / | / | -4.2
O=c1cc(C(F)(F)F)c2cc3c4c(c2o1)CCCN4CCC3 | . | . | . | . | . | -7.8
CN1CCN(S(=O)(=O)c2cnc(Cl)c(Br)c2)CC1 | . | / | . | / | / | /
Cc1cc2c(C(F)(F)F)cc(=O)oc2c2c1NCCC2 | . | . | . | . | . | -8.3
O=C(Nc1cccc(Cl)c1)c1c(O)c2c(n(Cc3ccccc3)c1=O)CCCC2 | . | / | . | / | / | /
O=c1c(C=NCCN2CCNCC2)c(O)n(C2CCCCC2)c(=O)n1C1CCCCC1 | . | . | . | . | . | .
O=C(Cn1cc(C(=O)c2ccccc2F)c2ccccc21)NCc1ccco1 | . | . | . | . | 43 | .
COC1C(OC(=O)c2ccc(C)[nH]2)C(O)C(Oc2ccc3c(O)c(NC(=O)c4ccc(O)c(CC=C(C)C)c4)c(=O)oc3c2Cl)OC1(C)C (stereo not drawn) | / | / | / | / | / | .
CCC(C)NC(=O)c1c(N)n(CC2CCCO2)c2nc3ccccc3nc12 (stereo not drawn) | . | . | . | . | . | -8.7
CC(C)(C)OC(=O)c1c(N)n(Cc2ccco2)c2nc3ccccc3nc12 | . | . | . | . | . | -5.3
SMILES | HCT116 PTEN-null | HUVEC inhibit | bCat KO growth | H69AR growth 86K | Lung fibro prol | Cav3 T inh
CCC(C)OC(=O)c1c(N)n(Cc2cccs2)c2nc3ccccc3nc12 (stereo not drawn) | . | . | . | . | . | .
Oc1cccc2nc3ccccc3nc12 | / | / | / | / | / | .
CCC(C)NC(=O)c1c(N)n(Cc2ccc3c(c2)OCO3)c2nc3ccccc3nc12 (stereo not drawn) | 1.4 | / | 1.4 | / | / | .
CCCCCn1c(=O)c(C(=O)Nc2ccncc2)c(O)c2ccccc21 | / | . | / | 5.1 | 49 | /
CCN(CCCl)Cc1ccccc1Br | / | / | / | / | / | -5.1
CCCCCCn1c(=O)c(C(=O)Nc2c(C)n(C)n(-c3ccccc3)c2=O)c(O)c2ccccc21 | / | . | / | 12 | . | /
CCC(C)NC(=O)c1c(N)n(CCCOC)c2nc3ccccc3nc12 (stereo not drawn) | . | . | . | . | . | .
CCOC(=O)c1c(C)n(Cc2ccc3c(c2)OCO3)c2ccc(O)cc12 | . | . | . | . | . | .

Screening results as filed in PubChem.
